High-throughput results from PubChem.
This is a sample that favours compounds with a hit; in the whole collection about 1.9% have one here.
PGC1a acetyl inh: inhibitors of PGC1a acetylation signal, primary screen, cell-based, U2OS, AlphaScreen, inhibitor mode | AlphaScreen anti-acetyl-lysine; with virally co-expressed GCN5 acetyltransferase | inhibition, % at 15.6 µM | hit rate 0.17% among 350,000 | AID 651687, 2012;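 active = every replicate shows inhibition of at least 40%; inconclusive = mean inhibition at least 40% but some replicate below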
Cneo AK release: Cryptococcus neoformans cell lysis inducers, primary screen, AK release luminescence, single concentration; C. neoformans lysis, adenylate kinase release luminescence, 4 h; normalised: neutral wells 0, clomiphene wells 100; lysis activity, % at 15 µM; hit rate 0.2% among 360,000; AID 651654, 2012;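 active = mean lysis activity across replicates of at least 80%, whatever share of replicates individually reach that level; inactive = mean lysis activity below 80%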
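Assay system: C. neoformans cells. Amount: yeast cell density of 5 × 10^6 cells/mL. Technique: AK luminescence. Buffer or medium: YPD. Times: static 4 h at 37 °C with compound, 1 h detection. Dosing: single-point compound dose. Read-out: lysis from increased AK signal.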
XiGFP reactiv: activators of inactive X chromosome reactivation, primary screen, imaging, XiGFP fibroblasts, GFP high-content imaging, set 2. XiGFP mouse fibroblasts, % GFP-positive cells imaging, 3 d; cells co-treated with 5-aza-dC sensitizer; scaled so ellipticine positive control = 100%. activation, % at 7.58 µM. hit rate 0.055% among 360,000. AID 743238, 2013;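 active = mean normalized replicate activation at least 10% and every replicate at or above 10%; inconclusive = only one of the two criteria met; inactive = mean below 10% and not all replicates reach 10%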
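Assay system: SV40-immortalized XiGFP fibroblast cells, line 68-5-11; buffer or medium: DMEM plus 5-aza-dC sensitizer; compound: one concentration, pinned; timing: compounds 3 days, fix/stain 15 min at room temperature; benchmarks: positive control ellipticine, 6 µM final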
DENV2 CPE: inhibitors of DENV2 cytopathic effect, primary screen, cell-based, plate reader, single concentration. DENV2-infected cells, cytopathic effect rescue. CPE inhibition, % at 9.99 µM. hit rate 1.7% among 350,000. AID 651640, 2012; in the data active = CPE inhibition above about 20%, passing the limit was not always enough; inconclusive = no clear call, values can overlap the other calls; tested in BHK-21 cells
FN deposit inh: inhibitors of fibronectin matrix deposition, primary screen, AH1F cells, Alexa488-fibronectin fluorescence, plate reader; AH1F fibroblasts, overnight; inhibition, % at 12.6 µM; hit rate 0.086% among 350,000;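 active = mean inhibition across replicates of 30% or more, regardless of how many single replicates reach that level; inconclusive = mean under 30% yet at least half of replicates reach 30%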
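Measured by – fluorescence 485/525 nm · System – AH1F fibroblast monolayer, labelled fibronectin deposition · Amount – 10000 cells per well · Buffer or medium – serum-reduced DMEM (2% serum) · Doses – single dose, pinned · Also added – fluorescent fibronectin at 24 nM final · Schedule – 1 h cell attachment, overnight exposure to compound and label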
F508del corr: F508del CFTR correction, initial screen, CFBE line, single point. activity (quench increase), % at 7.58 µM. CFBE cells, YFP halide quenching; stimulated with forskolin plus potentiator P3; % fluorescence drop versus neutral controls. AID 720511, 2013. hit rate 0.36% among 350,000;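 active = mean added fluorescence quench of at least 8% versus neutral control, with both replicates also reaching 8%; inconclusive = only one of the mean or replicate conditions met; inactive = mean below 8% and not both replicates reaching 8%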;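 also: cells transiently co-express mutant CFTR-F508del with the halide-sensitive YFP; corrector assay measuring rescue of mutant channel to the surface after 24 h compound exposure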
Hits are given with their value.

COc1ccc2c3c(n(C)c2c1)[C@@H](CO)N(CC1CC1)CC31CCN(C(=O)Nc2ccc(F)cc2F)CC1 was read as PGC1a acetyl inh inactive, XiGFP reactiv inactive, DENV2 CPE inactive and F508del corr inconclusive.
`O=C(C[C@H]1CC[C@@H]2[C@H](COC[C@H](O)CN2Cc2ccc(F)cc2)O1)NCc1ccncn1` gave PGC1a acetyl inh inactive, Cneo AK release inactive, XiGFP reactiv inactive, DENV2 CPE 27, FN deposit inh inactive and F508del corr inactive.
For C[C@@H]1CN([C@@H](C)CO)S(=O)(=O)c2ccc(/C=C/c3ccccc3)cc2O[C@H]1CN(C)C(=O)c1ccncc1 the results were PGC1a acetyl inh inactive, Cneo AK release inactive, XiGFP reactiv inactive, DENV2 CPE 40.8 and F508del corr inactive.
Screening CO[C@H]1CN(C)C(=O)c2ccc(NC(=O)NC(C)C)cc2OC[C@@H](C)N(CC2CC2)C[C@@H]1C returned PGC1a acetyl inh inactive, Cneo AK release inactive, XiGFP reactiv inactive, DENV2 CPE inactive and F508del corr inactive.
CCNC(=O)C[C@H]1CC[C@@H]2[C@H](COC[C@@H](O)CN2Cc2ccccc2F)O1 was read as PGC1a acetyl inh inactive, Cneo AK release inactive, XiGFP reactiv inactive, DENV2 CPE inactive, FN deposit inh inactive and F508del corr inactive.
Screening C=CC[C@]1(C(=O)N(C)C)COC(c2ccc(OCCCO)cc2)=N1 returned Cneo AK release inactive and F508del corr inactive.
Screening CN(C)C(=O)C[C@@H]1C[C@@H]2c3cc(NS(=O)(=O)c4ccc(F)cc4)ccc3O[C@@H]2[C@@H](CO)O1 returned PGC1a acetyl inh inactive, Cneo AK release inactive, XiGFP reactiv inactive, DENV2 CPE inactive, FN deposit inh inactive and F508del corr inactive.
Screening N#Cc1ccccc1S(=O)(=O)N1CCN(CC(=O)NC(=O)NC2CCCCC2)CC1 returned XiGFP reactiv inactive, DENV2 CPE inactive, FN deposit inh inactive and F508del corr inactive.
For O=C(C[C@@H]1CC[C@H]2[C@@H](COC[C@H](O)CN2Cc2cccc(C(F)(F)F)c2)O1)NCCc1ccncc1 the results were PGC1a acetyl inh inactive, Cneo AK release inactive, XiGFP reactiv inactive, DENV2 CPE inactive, FN deposit inh inactive and F508del corr inactive.
For C[C@@H]1CN([C@@H](C)CO)C(=O)Cc2cc(NC(=O)Nc3ccc(C(F)(F)F)cc3)ccc2O[C@H]1CN(C)C(=O)Nc1ccc(C(F)(F)F)cc1 the results were PGC1a acetyl inh inactive, Cneo AK release inactive, XiGFP reactiv inactive, DENV2 CPE 53 and F508del corr inactive.
CC(C)C(=O)Nc1ccc2c(c1)C(=O)N(C)[C@H]1CC[C@H](CC(=O)NCc3ccccc3)O[C@H]1CO2 was read as PGC1a acetyl inh inactive, Cneo AK release inactive, XiGFP reactiv inactive, DENV2 CPE inactive, FN deposit inh inactive and F508del corr inactive.
`CC1(C)OC(=O)C2=C(C[C@@H](C3CC3)O[C@@H]2C2CC2)O1` gave XiGFP reactiv inactive, DENV2 CPE 60.8, FN deposit inh inactive and F508del corr inactive.
For N#Cc1ccccc1 the results were PGC1a acetyl inh inactive, Cneo AK release inactive, DENV2 CPE 30.2 and F508del corr inactive.
Screening CCC(=O)Nc1ccc2c(c1)C(=O)N(C)C[C@@H](OC)[C@H](C)CN(C(=O)c1ccccn1)[C@H](C)CO2 returned PGC1a acetyl inh inactive, Cneo AK release inactive, XiGFP reactiv inactive, DENV2 CPE 43, FN deposit inh inactive and F508del corr inactive.
For C[C@H]1CN([C@@H](C)CO)C(=O)c2cc(-c3ccccc3F)cnc2O[C@H]1CN(C)C(=O)CN(C)C the results were PGC1a acetyl inh inactive, Cneo AK release inactive, XiGFP reactiv inactive, DENV2 CPE inactive, FN deposit inh inactive and F508del corr inactive.
CO[C@@H]1CN(C)C(=O)c2cc(NC(=O)c3ccc4c(c3)OCO4)ccc2OC[C@@H](C)N(CC2CC2)C[C@@H]1C was read as PGC1a acetyl inh inactive, Cneo AK release inactive, XiGFP reactiv inactive, DENV2 CPE 77 and F508del corr inactive.
Screening CC(=O)N(C)C[C@@H]1Oc2cc(C#Cc3ccc(F)cc3)ccc2S(=O)(=O)N([C@H](C)CO)C[C@@H]1C returned PGC1a acetyl inh inactive, Cneo AK release inactive, XiGFP reactiv inactive, DENV2 CPE inactive and F508del corr 8.0.
`Cc1ccc(S(=O)(=O)Nc2ccc3c(c2)C(=O)N([C@@H](C)CO)C[C@@H](C)[C@@H](CN(C)S(=O)(=O)c2c(C)noc2C)OCCCC[C@@H](C)O3)cc1` gave PGC1a acetyl inh inactive, Cneo AK release inactive, XiGFP reactiv inactive, DENV2 CPE 28, FN deposit inh inactive and F508del corr inactive.
O=C(c1ccncc1)N1C[C@H]2[C@@H](c3ccccc31)[C@H](CO)N2C(=O)c1ccccc1F was read as PGC1a acetyl inh inactive, Cneo AK release inactive, XiGFP reactiv inactive, DENV2 CPE 43.4 and F508del corr inactive.
O=C(Cc1ccccn1)NCC[C@@H]1CC[C@@H](NC(=O)c2ccccc2F)[C@H](CO)O1 was read as PGC1a acetyl inh inactive, Cneo AK release inactive, XiGFP reactiv inactive, DENV2 CPE inactive, FN deposit inh inactive and F508del corr inactive.
`C[C@@H]1CN([C@@H](C)CO)C(=O)c2cc(NC(=O)Nc3ccc(F)cc3)ccc2O[C@@H]1CN(C)S(=O)(=O)c1ccccc1` gave PGC1a acetyl inh inactive, Cneo AK release inactive, XiGFP reactiv inactive, DENV2 CPE inconclusive and F508del corr inactive.
Screening CNC[C@H]1Oc2ccc(NC(=O)C3CCCCC3)cc2C(=O)N([C@@H](C)CO)C[C@H]1C returned PGC1a acetyl inh inactive, Cneo AK release inactive, XiGFP reactiv inactive, DENV2 CPE inactive and F508del corr inactive.
`COc1ccc(-c2ccc3n(c2=O)C[C@@H]2[C@@H](CO)[C@H](C(=O)N(C)C)[C@H]3N2Cc2cccnc2)cc1` gave Cneo AK release inactive, XiGFP reactiv inactive, DENV2 CPE inactive and F508del corr inactive.
`CC(=O)N(C)C[C@@H]1Oc2ncc(C#C[C@H](C)O)cc2C(=O)N([C@H](C)CO)C[C@@H]1C` gave PGC1a acetyl inh inactive, Cneo AK release inactive, XiGFP reactiv inactive, DENV2 CPE inactive, FN deposit inh inactive and F508del corr inactive.
Screening COc1cccc(N2CCN(C(=O)c3ccc(CS(=O)c4ccc(C)cc4)o3)CC2)c1 (stereo not drawn) returned PGC1a acetyl inh inactive, Cneo AK release inactive, XiGFP reactiv inactive, DENV2 CPE inactive, FN deposit inh inactive and F508del corr 9.6.
